≈ marks a conversion by molar mass, not a printed value.
Assays:
[1] = system: Cryptococcus neoformans; assay: Antifungal activity against Cryptococcus neoformans cgmcc 2.3161 after 2 to 7 days by broth microdilution method; assay type: functional
Summary of the method: (§1)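 Broth microdilution in 96-well plates per NCCLS. Compounds and fluconazole reference dissolved in DMSO, serially diluted in growth medium, then inoculum suspension added, final concentrations 128 to 0.25 µg/mL (twofold series). Incubated at 32°C. MIC read visually after 2-7 d.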

[2] = system: Candida albicans; assay: Antifungal activity against Candida albicans cpcc 400616 after 2 to 7 days by broth microdilution method; assay type: functional; summary of the method: as §1
[3] = system: Aspergillus fumigatus; assay: Antifungal activity against Aspergillus fumigatus cgmcc 3.7795 after 2 to 7 days by broth microdilution method; assay type: functional; summary of the method: as §1
[4] = system: Candida albicans; assay: Antifungal activity against fluconazole-resistant Candida albicans 103 after 2 to 7 days by broth microdilution method; assay type: functional
Summary of the method: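 Broth microdilution per NCCLS. Compounds dissolved in DMSO, serially diluted in growth medium, then inoculum suspension added to give final concentrations of 128 to 0.25 µg/mL (twofold steps). Plates incubated at 32°C. MIC read by visual observation after 2-7 d. Fluconazole served as reference drug.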

[5] = system: Candida albicans; assay: Antifungal activity against fluconazole-sensitive Candida albicans ATCC SC5314 after 2 to 7 days by broth microdilution method; assay type: functional; summary of the method: as §1
[6] = system: Candida tropicalis; assay: Antifungal activity against Candida tropicalis cgmcc 2.3739 after 2 to 7 days by broth microdilution method; assay type: functional; summary of the method: as §1
[7] = system: HT-29; assay: Cytotoxicity against human HT-29 cells by MTT assay; assay type: cell-based
[8] = system: A549; assay: Cytotoxicity against human A549 cells by MTT assay; assay type: cell-based
[9] = system: HepG2; assay: Cytotoxicity against human HepG2 cells by MTT assay; assay type: cell-based
[10] = system: H9c2; assay: Cytotoxicity against rat H9c2 cells by MTT assay; assay type: cell-based

SMILES	MIC [1]	MIC [2]	MIC [3]	MIC [4]	MIC [5]	MIC [6]	IC50 [7]	IC50 [8]	IC50 [9]	IC50 [10]
ClC1=C(CN2CCCCC2)CSc2ccc(Br)cc21	4 µg/mL (≈ 11.2 µM)	32 µg/mL (≈ 89.2 µM)	> 128 µg/mL	64 µg/mL (≈ 178 µM)	8 µg/mL (≈ 22.3 µM)	128 µg/mL (≈ 357 µM)	–	–	–	–
Cc1ccc2c(c1)C(=O)CCS2	32 µg/mL (≈ 180 µM)	16 µg/mL (≈ 89.8 µM)	> 128 µg/mL	64 µg/mL (≈ 359 µM)	8 µg/mL (≈ 44.9 µM)	4 µg/mL (≈ 22.4 µM)	–	–	–	–
O=CC1=C(Cl)c2cc(F)ccc2SC1	32 µg/mL (≈ 140 µM)	64 µg/mL (≈ 280 µM)	> 128 µg/mL	64 µg/mL (≈ 280 µM)	64 µg/mL (≈ 280 µM)	16 µg/mL (≈ 70 µM)	–	–	–	–
Fc1ccc2c(c1)C(Cl)=C(CN1CCCC1)CS2	4 µg/mL (≈ 14.1 µM)	8 µg/mL (≈ 28.2 µM)	> 128 µg/mL	64 µg/mL (≈ 226 µM)	8 µg/mL (≈ 28.2 µM)	16 µg/mL (≈ 56.4 µM)	–	–	–	–
Cc1ccc2c(c1)C(Cl)=C(C=O)CS2	64 µg/mL (≈ 285 µM)	32 µg/mL (≈ 142 µM)	> 128 µg/mL	64 µg/mL (≈ 285 µM)	16 µg/mL (≈ 71.2 µM)	64 µg/mL (≈ 285 µM)	–	–	–	–
Fc1ccc2c(c1)C(Cl)=C(Cn1ccnc1)CS2	32 µg/mL (≈ 114 µM)	16 µg/mL (≈ 57 µM)	> 128 µg/mL	64 µg/mL (≈ 228 µM)	4 µg/mL (≈ 14.2 µM)	8 µg/mL (≈ 28.5 µM)	–	–	–	–
CC(C)NCC1=C(Cl)c2cc(Br)ccc2SC1	4 µg/mL (≈ 12 µM)	8 µg/mL (≈ 24 µM)	> 128 µg/mL	16 µg/mL (≈ 48.1 µM)	4 µg/mL (≈ 12 µM)	> 128 µg/mL	–	–	–	–
CCN(CC)CC1=C(Cl)c2cc(C)ccc2SC1	8 µg/mL (≈ 28.4 µM)	32 µg/mL (≈ 114 µM)	> 128 µg/mL	64 µg/mL (≈ 227 µM)	32 µg/mL (≈ 114 µM)	64 µg/mL (≈ 227 µM)	–	–	–	–
CC(C)N(CC1=C(Cl)c2cc(Cl)ccc2SC1)C(C)C	64 µg/mL (≈ 194 µM)	4 µg/mL (≈ 12.1 µM)	> 128 µg/mL	64 µg/mL (≈ 194 µM)	4 µg/mL (≈ 12.1 µM)	64 µg/mL (≈ 194 µM)	–	–	–	–
ClC1=C(CN2CCCC2)CSc2ccc(Cl)cc21	4 µg/mL (≈ 13.3 µM)	32 µg/mL (≈ 107 µM)	> 128 µg/mL	> 128 µg/mL	1 µg/mL (≈ 3.33 µM)	4 µg/mL (≈ 13.3 µM)	–	–	–	–
CCN(CC)CC1=C(Cl)c2cc(F)ccc2SC1	2 µg/mL (≈ 7 µM)	8 µg/mL (≈ 28 µM)	> 128 µg/mL	64 µg/mL (≈ 224 µM)	8 µg/mL (≈ 28 µM)	2 µg/mL (≈ 7 µM)	–	–	–	–
Cc1ccc2c(c1)C(Cl)=C(CN1CCCCC1)CS2	16 µg/mL (≈ 54.4 µM)	32 µg/mL (≈ 109 µM)	> 128 µg/mL	128 µg/mL (≈ 436 µM)	16 µg/mL (≈ 54.4 µM)	64 µg/mL (≈ 218 µM)	–	–	–	–
CC(C)NCC1=C(Cl)c2cc(F)ccc2SC1	4 µg/mL (≈ 14.7 µM)	8 µg/mL (≈ 29.4 µM)	64 µg/mL (≈ 235 µM)	64 µg/mL (≈ 235 µM)	2 µg/mL (≈ 7.36 µM)	2 µg/mL (≈ 7.36 µM)	–	–	–	–
ClC1=C(Cn2ccnc2)CSc2ccc(Br)cc21	8 µg/mL (≈ 23.4 µM)	64 µg/mL (≈ 187 µM)	> 128 µg/mL	> 128 µg/mL	16 µg/mL (≈ 46.8 µM)	> 128 µg/mL	–	–	–	–
ClC1=C(Cn2cncn2)CSc2ccc(Cl)cc21	4 µg/mL (≈ 13.4 µM)	16 µg/mL (≈ 53.7 µM)	> 128 µg/mL	32 µg/mL (≈ 107 µM)	8 µg/mL (≈ 26.8 µM)	32 µg/mL (≈ 107 µM)	–	–	–	–
CN1CCN(CC2=C(Cl)c3cc(Cl)ccc3SC2)CC1	4 µg/mL (≈ 12.1 µM)	32 µg/mL (≈ 97.2 µM)	> 128 µg/mL	64 µg/mL (≈ 194 µM)	16 µg/mL (≈ 48.6 µM)	64 µg/mL (≈ 194 µM)	–	–	–	–
O=C1CCSc2ccc(Br)cc21	64 µg/mL (≈ 263 µM)	32 µg/mL (≈ 132 µM)	> 128 µg/mL	64 µg/mL (≈ 263 µM)	8 µg/mL (≈ 32.9 µM)	16 µg/mL (≈ 65.8 µM)	–	–	–	–
OC(Cn1cncn1)(Cn1cncn1)c1ccc(F)cc1F [FLUCONAZOLE]	1 µg/mL (≈ 3.27 µM)	4 µg/mL (≈ 13.1 µM)	> 128 µg/mL	32 µg/mL (≈ 104 µM)	1 µg/mL (≈ 3.27 µM)	2 µg/mL (≈ 6.53 µM)	> 100 µg/mL	> 100 µg/mL	> 100 µg/mL	> 100 µg/mL
